Measured values as given in ChEMBL document CHEMBL1136225, “Selective 3-amino-2-pyridinone acetamide thrombin inhibitors incorporating weakly basic partially saturated heterobicyclic P1-arginine mimetics” (Bioorg Med Chem Lett, 2003).

Assays:
Homo sapiens [1] = species on record: Homo sapiens; assay: Concentration required to double the activated partial thromboplastin time in human plasma; format: functional
Outline: (§1)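 Standard clotting assays (APTT, PT and TT) run in human plasma; value is the inhibitor concentration required to double each clotting time.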

Homo sapiens [2] = species on record: Homo sapiens; assay: Concentration required to double the thrombin time in human plasma; format: functional; outline: as §1
[3] = pKa value was determined; format: physicochemical
Homo sapiens [4] = species on record: Homo sapiens; assay: Concentration required to double the prothrombin time in human plasma; format: functional; outline: as §1
Coagulation factor X = Coagulation factor X (Homo sapiens, UniProt P00742); assay: Inhibitory activity against coagulation factor X
Outline: (§2)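 Amidolytic enzyme assays with chromogenic substrates for thrombin, trypsin and factor Xa; Ki derived from IC50 by Cheng–Prusoff, or from reaction velocity equations with and without inhibitor using the relevant Km.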

[5] = biological target: T1, Serine protease 1 (Bos taurus) (UniProt P00760); assay: Selectivity for inhibition of thrombin to that of trypsin
T1 sequence (whole entry): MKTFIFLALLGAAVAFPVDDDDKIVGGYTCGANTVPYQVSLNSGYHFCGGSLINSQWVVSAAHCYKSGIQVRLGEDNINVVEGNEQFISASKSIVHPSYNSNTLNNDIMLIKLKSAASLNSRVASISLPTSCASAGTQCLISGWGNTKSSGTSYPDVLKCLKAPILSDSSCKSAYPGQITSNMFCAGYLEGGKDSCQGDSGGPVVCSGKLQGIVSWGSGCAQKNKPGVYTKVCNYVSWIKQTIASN
Outline: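 Selectivity expressed as Ki(trypsin)/Ki(thrombin), with both Ki values from chromogenic-substrate amidolytic assays.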

Prothrombin = Prothrombin (Homo sapiens, UniProt P00734); assay: Inhibitory activity against thrombin; outline: as §2
Serine protease 1 [6] = biological target: T2, Serine protease 1 (Bos taurus, UniProt P00760); assay: Inhibitory activity was evaluated against Trypsin; Inactive; outline: as §2
T2 sequence (P00760 whole entry): T1 sequence (whole entry)

Serine protease 1 [7] = biological target: T2, Serine protease 1; assay: Inhibitory activity against Trypsin; Inactive; outline: as §2
Serine protease 1 [8] = biological target: T2, Serine protease 1; assay: Inhibitory activity against Trypsin; outline: as §2

Coagulation factor X, sequence (P00742 41-179 limits assumed): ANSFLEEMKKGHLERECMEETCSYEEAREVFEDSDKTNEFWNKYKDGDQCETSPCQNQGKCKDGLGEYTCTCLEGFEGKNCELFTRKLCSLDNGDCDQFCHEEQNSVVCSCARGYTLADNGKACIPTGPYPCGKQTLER
Coagulation factor X, sequence (P00742 235-488 limits assumed): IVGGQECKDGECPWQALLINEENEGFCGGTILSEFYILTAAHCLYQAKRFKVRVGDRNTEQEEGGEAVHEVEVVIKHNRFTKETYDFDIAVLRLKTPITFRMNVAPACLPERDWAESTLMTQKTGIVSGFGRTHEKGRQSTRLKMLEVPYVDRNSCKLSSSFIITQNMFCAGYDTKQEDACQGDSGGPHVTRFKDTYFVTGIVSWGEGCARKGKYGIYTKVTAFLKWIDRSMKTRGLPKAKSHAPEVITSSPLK

Compound | pKa [3] | Ki (Coagulation factor X) [µM] | Selectivity [5] | Ki (Prothrombin) [µM] | Ki (Serine protease 1 [6]) | Ki (Serine protease 1 [7]) [µM] | Ki (Serine protease 1 [8]) [µM] | Concentration (Homo sapiens [1]) [µM] | Concentration (Homo sapiens [2]) [µM] | Concentration (Homo sapiens [4]) [µM]
Cc1ccc(NS(=O)(=O)Cc2ccccc2)c(=O)n1CC(=O)NC1CCc2n[nH]cc2C1 (stereo unspecified) | 3.7 | 99 | 93 | – | – | – | – | 272 | 105 | > 400
Cc1ccc(NS(=O)(=O)Cc2ccccc2)c(=O)n1CC(=O)NCC1CCc2nn(C)cc2C1 (stereo unspecified) | 3.6 | 95 | 47 | 11.8 | – | – | 557 | 318 | 105 | > 400
Cc1ccc(NS(=O)(=O)Cc2ccccc2)c(=O)n1CC(=O)NC1CCc2nc(N)sc2C1 (stereo unspecified) | 6.1 | – | – | – | – | – | – | – | – | –
Cc1ccc(NS(=O)(=O)Cc2ccccc2)c(=O)n1CC(=O)NC1CCc2nn(C)cc2C1 (stereo unspecified) | 3.2 | 90.2 | 32 | – | – | – | 807 | > 200 | 375 | > 400

The next lines start with results.

pKa [3] | Ki (Coagulation factor X) [µM] | Selectivity [5] | Ki (Prothrombin) [µM] | Ki (Serine protease 1 [6]) | Ki (Serine protease 1 [7]) [µM] | Ki (Serine protease 1 [8]) [µM] | Compound | Concentration (Homo sapiens [1]) [µM] | Concentration (Homo sapiens [2]) [µM] | Concentration (Homo sapiens [4]) [µM]
4 | 103 | – | 0.17 | Not Active | – | – | Cc1ccc(NS(=O)(=O)Cc2ccccc2)c(=O)n1CC(=O)NCC1CCc2n[nH]cc2C1 (stereo unspecified) | 20.5 | 5.2 | 30.6
– | – | – | 0.0087 | – | – | – | Cc1ccc(NS(=O)(=O)Cc2ccccc2)c(=O)n1CC(=O)NCc1ccc2[nH]ncc2c1 | – | – | –
– | 87.3 | – | 6.9 | – | 640 | – | Cc1ccc(NS(=O)(=O)Cc2ccccc2)c(=O)n1CC(=O)NCC1CCc2nc(N)ncc2C1 (stereo unspecified) | 219 | 84 | > 400
– | 106 | – | 2.5 | – | – | – | Cc1ccc(NS(=O)(=O)Cc2ccccc2)c(=O)n1CC(=O)NCC1CCc2nc(N)sc2C1 (stereo unspecified) | 121 | 44 | 334
